CCR6 antagonist: blocks CCL20-driven beta-arrestin recruitment at human CCR6 | P51684 | AID 493098 | 0.49% of 340,000 active | CHO-K1 CCR6 PathHunter beta-arrestin, luminescence, CCL20-stimulated | inhibition, % at 20 µM;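 active = compounds whose inhibition of the agonist-driven luminescence signal at 20 µM reaches about 50%, limit read from the data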;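 also: cells stimulated with CCL20 at 14 nM final; plate controls were DMSO with CCL20 for no effect and DMSO without agonist for full effect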
EBI2 block: antagonists of human EBI2 receptor | EBI2 beta-arrestin recruitment, luminescence, 7a,25-OHC stimulated | inhibition, % at 5 µM | P32249 | 0.81% of 360,000 active; in the data active = inhibition above about 38%;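 also: enzyme fragment complementation signal reports receptor beta-arrestin coupling in cells; 0% = agonist plus DMSO wells and 100% = wells without agonist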
Target sequence (P32249 whole entry, looked up, the tested form may be a part): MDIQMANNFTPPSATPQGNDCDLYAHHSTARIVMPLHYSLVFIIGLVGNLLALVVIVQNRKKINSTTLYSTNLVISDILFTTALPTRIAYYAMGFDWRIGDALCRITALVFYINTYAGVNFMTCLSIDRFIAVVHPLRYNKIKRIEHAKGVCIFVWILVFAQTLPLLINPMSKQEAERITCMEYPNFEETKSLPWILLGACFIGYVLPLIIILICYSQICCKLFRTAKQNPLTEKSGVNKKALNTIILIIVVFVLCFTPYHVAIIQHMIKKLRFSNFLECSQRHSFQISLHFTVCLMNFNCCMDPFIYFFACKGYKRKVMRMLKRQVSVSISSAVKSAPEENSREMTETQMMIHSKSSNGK
APJ agonist: APJ receptor agonism; 0.11% of 330,000 active; AID 2520; activation, % at 20 µM; CHO-K1 APJ PathHunter beta-arrestin, luminescence; 0% DMSO wells, 100% apelin; P35414;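 active = activation more than six SD over the plate average, tested at 20 µM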;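 also: 0% = DMSO alone and 100% = apelin-13 at 10 nM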
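Test system – PathHunter CHO-K1 APJ (AGTRL-1) beta-arrestin reporter cells · Input – 1000 cells/well · Compound – single test compound dose, 20 µM final, 1% DMSO · Times – compound stimulation 90 min at 25 °C, detection 60 min · Technique – beta-gal luminescence · Read-out basis – APJ–arrestin association signal · Control set – negative DMSO alone, positive Apelin-13 at 10 nM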
APJ antag: blocks the human apelin receptor APJ; 0.32% of 330,000 active; CHO-K1 APJ beta-arrestin complementation, luminescence; AID 2521; P35414; inhibition, % at 20 µM;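 active = inhibition above about 40% at 20 µM, limit read from the data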;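 also: cells challenged with 10 nM apelin-13 agonist together with compound; plate controls were apelin-13 plus DMSO wells for no effect and DMSO wells lacking apelin-13 for full effect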
Beta2AR agonist: agonists of human beta-2 adrenergic receptor inducing internalization. 0.43% of 340,000 active. Am2.2-beta2AR cells, FAP receptor internalization, flow cytometry. AID 504454. response, % (concentration not given with the values);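 active = response above a set limit, near 3 SD of response in nonfluorescent compounds, cut at about 42% in these data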
CXCR6 inh: blocks human CXCR6 beta-arrestin recruitment. CHO-K1 PathHunter CXCR6 beta-arrestin, luminescence. inhibition, % at 20 µM. 0.36% of 360,000 active; in the data active = inhibition above about 34%, passing the limit was not always enough;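 also: antagonist mode with CXCL16 agonist at 10 nM final; 0% = 10 nM CXCL16 with DMSO and 100% = unstimulated wells without agonist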
EBI2 conf: EBI2 (human) antagonism, single concentration confirmation; EBI2 beta-arrestin luminescence, 7a,25-OHC antagonism; inhibition, % at 5 µM; shares compounds with EBI2 block; 29% of 2,400 active; AID 651997;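 active = inhibition of at least 50%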
EBI2 ag: activates EBI2, counter-screen for EBI2 antagonists; shares compounds with EBI2 block; EBI2-expressing cells, agonist mode, luminescence, 60 min; 0% vehicle, 100% 7α,25-dihydroxycholesterol control; activation, % at 5 µM; 2,400 tested, under 10 active; AID 652000;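 active = activation of at least 50%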
bGal counter: beta-galactosidase inhibition counter-screen | shares compounds with EBI2 block | purified beta-galactosidase, luminescent Galacton Star, 15 min | inhibition, % at 5 µM | 1% of 2,400 active;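 active = replicate-average signal at least 3 plate SD below neutral wells, shown as high inhibition, flagging enzyme-inhibiting false positives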;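 also: 0% = DMSO wells with enzyme and 100% = wells lacking enzyme; higher means stronger loss of beta-gal luminescence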
Starred values were filed as active, the others as inactive; nt = no result shown. Most compounds without a hit are left out; they make up all but 1.8% or so of the library.

SMILES	CCR6 antagonist	EBI2 block	APJ agonist	APJ antag	Beta2AR agonist	CXCR6 inh	EBI2 conf	EBI2 ag	bGal counter
C[C@@H]1CN([C@H](C)CO)S(=O)(=O)c2ccc(Br)cc2O[C@H]1CN(C)C(=O)C1CCCCC1	nt	-1	nt	nt	nt	9	nt	nt	nt
COc1ccc(N2CCN(C(=O)c3cc4c(s3)-c3ccccc3OC4)CC2)cc1	13	80*	-3	7	-6	-10	67*	0	-8
CC1(C)CC2CC(C)(CN2/C=C2/CCCCC2=O)C1 (configuration not stated)	0	-2	-5	-2	11	-3	nt	nt	nt
CCOc1cc(/C=N/NC(=O)c2nnn(-c3nonc3N)c2C)ccc1OCc1cccc(F)c1	-5	42*	6	6	4	-7	43	0	9
Cc1ccc(C(=O)Nc2nnc(NC(=S)Nc3ccccc3)s2)cc1	11	-4	-2	19	11	8	nt	nt	nt
COc1cccc(/C=C/C(=O)OCC(=O)N2CCN(S(=O)(=O)c3ccc(Cl)cc3)CC2)c1	4	34	2	9	0	1	nt	nt	nt
COC(=O)C1=CN(c2ccc(C(C)(C)C)cc2)C(N)=C(C#N)C1c1ccccc1F (configuration not stated)	nt	25	nt	nt	nt	nt	nt	nt	nt
C[C@@H](C(=O)N1CCN(Cc2ccc3c(c2)OCO3)CC1)n1nnc2ccccc2c1=O	3	-4	-5	-14	13	-1	nt	nt	nt
O=C(CSc1ccc2nnc(-c3ccccn3)n2n1)Nc1ccccc1	0	55*	7	-6	-1	-12	28	0	1
COc1ccc(-c2cc(C3CCN(Cc4cccc(C(F)(F)F)c4)CC3)[nH]n2)cc1	-22	55*	1	-5	2	3	31	0	9
Cc1ccc(S(=O)(=O)NC(=O)C2(C)CCN2C(=O)c2ccccc2)nc1 (configuration not stated)	nt	-1	nt	nt	nt	-1	nt	nt	nt
Cc1ccc(NC(=O)N2CCN(C/C=C/c3ccccc3)CC2)cc1	5	45*	1	-2	2	1	17	2	4
O=[N+]([O-])c1cc(Cl)ccc1Sc1cccc2cccnc12	20	3	-1	3	8	6	nt	nt	nt
COc1ccccc1CNC(=O)CSc1ccc(Br)cc1	4	45*	0	2	-4	-9	24	1	5
Cc1nc(SCc2nc3ccccc3[nH]2)c2oc3cc([N+](=O)[O-])ccc3c2n1	11	48*	3	-32	12	-7	59*	0	2
O=C(c1cc(-c2ccc(F)cc2)no1)N1CCN(Cc2ccc3c(c2)OCO3)CC1	0	76*	-5	20	-7	-10	49	1	3
Cc1ccc(CNC(=O)C2CCN(S(=O)(=O)c3ccc4c(c3)OCCCO4)CC2)cc1	9	79*	-1	6	7	3	67*	2	8
COc1ccc2cc(C(c3nnnn3C3CCCCC3)N3CCCCCC3)c3nnnn3c2c1 (configuration not stated)	1	54*	-6	10	-2	10	20	0	7
Cc1cccc(C(=O)OC2CCCN(C)C2)c1C (configuration not stated)	13	-8	-3	5	-1	-2	nt	nt	nt
Cc1c(C(=O)NCc2ccc([N+](=O)[O-])cc2)sc(=O)n1Cc1ccc2c(c1)OCO2	nt	-2	nt	nt	nt	4	nt	nt	nt
COc1ccc(/C=C/C(=O)NCC(=O)N/N=C/c2ccc(OC)cc2)cc1	9	62*	-1	-2	-5	0	44	1	0
COC(=O)C1CCC(=O)N1C(c1ccc(OC)cc1)c1cc(OC)c(OC)c(OC)c1 (configuration not stated)	-16	-29	nt	nt	11	-2	nt	nt	nt
Cc1ccc(C(=O)N2CCC(Cc3ccccc3)CC2)cc1[N+](=O)[O-]	16	10	-2	-6	1	2	nt	nt	nt
Cc1cccc(N2CCN(C(=O)Cc3ccc(Br)cc3)CC2)c1C	32	47*	-1	-20	2	0	11	-1	-10
CC(C)C[C@H]1CN([C@@H](Cc2ccccc2)CN2CCC[C@@H]2CN2C(=O)C(=O)NC[C@@H]2Cc2ccccc2)C(=O)C(=O)N1CC1CCCCC1	nt	7	nt	nt	nt	6	nt	nt	nt
SMILES	CCR6 antagonist	EBI2 block	APJ agonist	APJ antag	Beta2AR agonist	CXCR6 inh	EBI2 conf	EBI2 ag	bGal counter
ON=C1c2ccccc2-c2cc(Br)ccc21	-20	6	nt	nt	12	-18	nt	nt	nt
Cc1ccc(Oc2ccc(C(=O)NC3CCSC3=O)cn2)cc1 (configuration not stated)	-21	49*	0	2	-4	1	29	-1	-12
O=C1CC(Nc2ccc3ccccc3c2)C(=O)N1Cc1ccccc1 (configuration not stated)	1	63*	2	-12	12	-7	24	0	5
COc1ccc(/C=N/Nc2cc(N3CCCC3)nc(N3CCCC3)n2)cc1	8	60*	-4	19	35	2	33	3	7
CCN1CCN(C(=O)/C=C/c2ccc(C(C)C)cc2)CC1	8	93*	-5	-8	3	-1	87*	0	3
COc1ccc(S(=O)(=O)N2CCN(CCOc3ccc(Br)cc3)CC2)cc1OC	5	58*	-1	12	-4	-1	16	0	-14
Cc1sc2ncn(CC(=O)NCC(=O)N3CCN(c4ccccc4F)CC3)c(=O)c2c1C	8	-14	5	-19	-9	0	nt	nt	nt
Cc1ccccc1Nc1c([N+](=O)[O-])ccc2c1=NC1(CCCCC1)N=2	3	56*	2	-26	3	12	15	1	1
COc1ccc(Nc2cc(C)nc3ccccc23)cc1	-1	-6	-2	0	-13	-1	nt	nt	nt
CC1CCCC(NC(=O)CN2CCN(S(=O)(=O)c3ccc(Br)s3)CC2)C1C (configuration not stated)	13	12	0	-45	-3	5	nt	nt	nt
Cc1c(C(=O)NCc2ccc(F)cc2)oc2ccc(S(=O)(=O)N3CCOCC3)cc12	-4	16	3	-16	5	-19	nt	nt	nt
N#Cc1nc(COc2ccc(Br)cc2)oc1N1CCN(Cc2ccccc2)CC1	15	43*	nt	nt	8	0	15	-1	-7
CCCCn1c2ccc(F)cc2c2nnc(SCCN3CCCCC3)nc21	6	57*	-2	6	-5	8	33	0	11
O=C(Oc1ccc(-c2cnc3ccccc3n2)cc1)c1cc([N+](=O)[O-])ccc1Cl	12	55*	6	-13	3	1	12	0	4
O=C1c2ccccc2C(c2nnnn2Cc2ccccc2)N1Cc1cccs1 (configuration not stated)	nt	1	nt	nt	nt	2	nt	nt	nt
